The source made the active and inactive calls. No cut-off for these calls is given here.
What was measured:
NCI-H322M = assay: Growth inhibition of human NCI-H322M cells; format: functional
NCI-H522 = assay: Growth inhibition of human NCI-H522 cells; format: functional
COLO 205 = assay: Growth inhibition of human COLO205 cells; format: functional
[1] = Growth inhibition of human HCT15 cells; format: functional
HT-29 = assay: Growth inhibition of human HT-29 cells; format: functional
[2] = Growth inhibition of human SF539 cells; format: functional
SNB-19 = assay: Growth inhibition of human SNB19 cells; format: functional
U-251 = assay: Growth inhibition of human U251 cells; format: functional
[3] = Growth inhibition of human LOXIMVI cells; format: functional; details: LOX IMVI
SK-MEL-2 = assay: Growth inhibition of human SK-MEL-2 cells; format: functional
SK-MEL-28 = assay: Growth inhibition of human SK-MEL-28 cells; format: functional
[4] = Growth inhibition of human UACC257 cells; format: functional; details: UACC-257
IGROV-1 = assay: Growth inhibition of human IGROV1 cells; format: functional
[5] = Growth inhibition of human OVCAR3 cells; format: functional; details: OVCAR-3
[6] = Growth inhibition of human OVCAR5 cells; format: functional; details: OVCAR-5
[7] = Growth inhibition of human OVCAR8 cells; format: functional
786-0 = assay: Growth inhibition of human 786-0 cells; format: functional
A498 = assay: Growth inhibition of human A498 cells; format: functional
ACHN = assay: Growth inhibition of human ACHN cells; format: functional
CAKI-1 = assay: Growth inhibition of human CAKI-1 cells; format: functional
[8] = Growth inhibition of human RXF393 cells; format: functional
TK-10 = assay: Growth inhibition of human TK10 cells; format: functional
PC-3 = assay: Growth inhibition of human PC3 cells; format: functional
MCF7 = assay: Growth inhibition of human MCF7 cells; format: functional
MDA-MB-231 = assay: Growth inhibition of human MDA-MB-231 cells; format: functional
[9] = Growth inhibition of human BT549 cells; format: functional
[10] = target: Proteasome Macropain subunit (Homo sapiens) (UniProt P49721); assay: Inhibition of trypsin-like activity of 20S proteasome in human erythrocytes using Boc-Leu-Arg-Arg-AMC as substrate by fluorescence assay; format: cell-based
Chain of Proteasome Macropain subunit (Homo sapiens) (P49721 whole entry): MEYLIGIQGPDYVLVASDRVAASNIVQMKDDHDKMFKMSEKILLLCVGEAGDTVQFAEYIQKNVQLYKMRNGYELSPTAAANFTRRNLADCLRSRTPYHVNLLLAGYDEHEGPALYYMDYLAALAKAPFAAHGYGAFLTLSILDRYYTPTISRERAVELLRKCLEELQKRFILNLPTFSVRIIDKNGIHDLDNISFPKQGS
Outline: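 Human 20S proteasome 0.0025 mg/mL at 30 °C in 50 mM Tris pH 7.4, 50 mM NaCl, 0.5 mM EDTA, 0.03% SDS, 7.5% DMSO. Varied inhibitor concentrations; AMC release monitored continuously for 10 min, ex 380/em 460 nm. Ki derived from progress-curve IC50 fit.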

Chymotrypsinogen A = Chymotrypsinogen A (Bos taurus, UniProt P00766); assay: Inhibition of bovine pancreatic alpha-chymotrypsin using Suc-Leu-Leu-Val-Tyr-AMC as substrate by fluorescence assay; details: read-out: Ki
Outline: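 Enzyme incubated at 20 °C in 50 mM Tris pH 8.0, 100 mM NaCl, 5 mM EDTA, 7.5% DMSO with varied inhibitor concentrations. Substrate hydrolysis followed for 10 min. Ki from progress curves; mean of three determinations.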

[11] = Cytotoxicity against human leukemia cells assessed as cell growth at 10 uM relative to control; format: functional; details: read-out: Activity
Outline: (§1)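 Single-concentration screen against a panel of human cancer cell lines. Each value is the mean percent growth across the cell lines of that tumour subpanel.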

[12] = Cytotoxicity against human CNSC cells assessed as cell growth at 10 uM relative to control; format: functional; details: read-out: Activity; outline: as §1
[13] = Cytotoxicity against human ovarian cancer cells assessed as cell growth at 10 uM relative to control; format: functional; details: Cancer cell lines, read-out: Activity; outline: as §1
[14] = Cytotoxicity against human renal cancer cells assessed as cell growth at 10 uM relative to control; format: functional; details: Cancer cell lines, read-out: Activity; outline: as §1
[15] = Cytotoxicity against human breast cancer cells assessed as cell growth at 10 uM relative to control; format: functional; details: Cancer cell lines, read-out: Activity; outline: as §1
K562 = assay: Growth inhibition of human K562 cells; format: functional
RPMI-8226 = assay: Growth inhibition of human RPMI8226 cells; format: functional
A549 = assay: Growth inhibition of human A549/ATCC cells; format: functional
HOP-62 = assay: Growth inhibition of human HOP62 cells; format: functional
[16] = Growth inhibition of human HOP92 cells; format: functional
NCI-H226 = assay: Growth inhibition of human NCI-H226 cells; format: functional
NCI-H23 = assay: Growth inhibition of human NCI-H23 cells; format: functional
[17] = read-out: LC50 (the source's name)

For `CC(C)C[C@H](NC(=O)CCn1ccc2ccc(Br)cc2c1=O)B(O)O`, the GI50 (NCI-H322M) was greater than 100 µM, the TGI (NCI-H322M) was greater than 100 µM and the CC50 (NCI-H322M; [17]) was greater than 100 µM. It also gave a GI50 (NCI-H522) of 0.3 µM, an LC50 (NCI-H522) greater than 100 µM and a TGI (NCI-H522) of 2.25 µM. It also gave a GI50 (COLO 205) of 0.85 µM, a TGI (COLO 205) greater than 100 µM and a CC50 (COLO 205; [17]) greater than 100 µM. It also gave a GI50 ([1]; HCT-15) of 1.61 µM, a TGI ([1]; HCT-15) of 22.1 µM and a CC50 ([1]; HCT-15, read-out: LC50 (the source's name)) greater than 100 µM. It also gave a GI50 (HT-29) of 0.45 µM, an LC50 (HT-29) greater than 100 µM and a TGI (HT-29) greater than 100 µM. The GI50 ([2]; SF-539) was 0.21 µM, the TGI ([2]; SF-539) was 0.6 µM and the CC50 ([2]; SF-539, read-out: LC50 (the source's name)) was greater than 100 µM. The GI50 (SNB-19) was 0.96 µM, the TGI (SNB-19) was greater than 100 µM and the CC50 (SNB-19; [17]) was greater than 100 µM. The GI50 (U-251) was 1.18 µM, the TGI (U-251) was greater than 100 µM and the CC50 (U-251; [17]) was greater than 100 µM. The GI50 [3] was 0.22 µM, the TGI [3] was 0.61 µM and the GI50 (SK-MEL-2) was 0.46 µM. It also gave an LC50 (SK-MEL-2) greater than 100 µM, a TGI (SK-MEL-2) of 4.56 µM and a GI50 (SK-MEL-28) of 0.52 µM. For the same compound, the TGI (SK-MEL-28) was 29.7 µM, the CC50 (SK-MEL-28; [17]) was greater than 100 µM and the GI50 [4] was 0.73 µM. For the same compound, the TGI [4] was 2.86 µM, the GI50 (IGROV-1) was 5.1 µM and the LC50 (IGROV-1) was greater than 100 µM. The TGI (IGROV-1) was greater than 100 µM, the GI50 [5] was 0.33 µM and the LC50 (concentration killing 50% of cells) [5] was 10.6 µM. The TGI [5] was 1.21 µM, the GI50 [6] was 3.15 µM and the LC50 [6] was greater than 100 µM. The TGI [6] was 97.3 µM, the GI50 ([7]; OVCAR-8) was 3.64 µM and the TGI ([7]; OVCAR-8) was greater than 100 µM. It also gave a CC50 ([7]; OVCAR-8, read-out: LC50 (the source's name)) greater than 100 µM, a GI50 (786-0) of 0.82 µM and a TGI (786-0) greater than 100 µM. It also gave a CC50 (786-0; [17]) greater than 100 µM, a GI50 (A498) of 0.13 µM and an LC50 (A498) greater than 100 µM. It also gave a TGI (A498) of 0.74 µM, a GI50 (ACHN) of 0.41 µM and a TGI (ACHN) greater than 100 µM. The CC50 (ACHN; [17]) was greater than 100 µM, the GI50 (CAKI-1) was 0.47 µM and the TGI (CAKI-1) was 10 µM. For the same compound, the CC50 (CAKI-1; [17]) was greater than 100 µM, the GI50 ([8]; RXF 393) was 0.28 µM and the TGI ([8]; RXF 393) was 0.88 µM. It also gave a CC50 ([8]; RXF 393, read-out: LC50 (the source's name)) of 5.39 µM, a GI50 (TK-10) of 0.37 µM and an LC50 (TK-10) greater than 100 µM. It also gave a TGI (TK-10) of 15.6 µM, a GI50 (PC-3) of 4.19 µM and a TGI (PC-3) greater than 100 µM. The CC50 (PC-3; [17]) was greater than 100 µM, the GI50 (MCF7) was 0.39 µM and the TGI (MCF7) was greater than 100 µM. The CC50 (MCF7; [17]) was greater than 100 µM, the GI50 (MDA-MB-231) was 1.2 µM and the TGI (MDA-MB-231) was 12.2 µM. It also gave a CC50 (MDA-MB-231; [17]) greater than 100 µM, a GI50 ([9]; BT-549) of 0.36 µM and a TGI ([9]; BT-549) of 4.32 µM. The CC50 ([9]; BT-549, read-out: LC50 (the source's name)) was greater than 100 µM, the inhibition [10] was “inactive” and the Ki (Chymotrypsinogen A) was 23.7 µM. It also gave a growth at 10 µM [11] of 0.02%, a growth at 10 µM [12] of 6.51% and a growth at 10 µM [13] of 38.8%. The growth at 10 µM [14] was -4%, the growth at 10 µM [15] was 2.31% and the GI50 (K562) was 1.08 µM. The TGI (K562) was greater than 100 µM, the CC50 (K562; [17]) was greater than 100 µM and the GI50 (RPMI-8226) was 0.32 µM. For the same compound, the TGI (RPMI-8226) was greater than 100 µM, the CC50 (RPMI-8226; [17]) was greater than 100 µM and the GI50 (A549) was 2.39 µM. For the same compound, the TGI (A549) was greater than 100 µM, the CC50 (A549; [17]) was greater than 100 µM and the GI50 (HOP-62) was 2.63 µM. It also gave a TGI (HOP-62) of 9.29 µM, a CC50 (HOP-62; [17]) greater than 100 µM and a GI50 ([16]; HOP-92) of 1.34 µM. The TGI ([16]; HOP-92) was 5.61 µM, the CC50 ([16]; HOP-92, read-out: LC50 (the source's name)) was greater than 100 µM and the GI50 (NCI-H226) was 0.19 µM. It also gave a TGI (NCI-H226) of 0.42 µM, a CC50 (NCI-H226; [17]) of 0.95 µM and a GI50 (NCI-H23) of 1.59 µM. The TGI (NCI-H23) was greater than 100 µM and the CC50 (NCI-H23; [17]) was greater than 100 µM.
